Data as given in ChEMBL document CHEMBL4680257, “Discovery of novel NF-кB inhibitor based on scaffold hopping: 1,4,5,6,7,8-hexahydropyrido[4,3-d]pyrimidine” (Eur J Med Chem, 2020).

Legend:
SMMC-7721 = assay: Cytotoxicity against human SMMC-7721 cells assessed as reduction in cell viability incubated for 24 hrs by MTT assay; assay type: functional, cell-based; details: SMMC-7721, 24 h
Summary of the method: (§1)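 Cells kept at 37 °C in 5% CO₂. HepG2 grown in DMEM with 10% serum; HHL-5, LO2 and SMMC-7721 in 1640 medium with 10% serum. Seeded, grown 24 h, then exposed 24 h to 10, 5, 2.5, 1.25, 0.625 and 0.3125 µg/mL. MTT (5 mg/mL) added for 4 h at 37 °C; formazan dissolved in DMSO, OD read at 570 nm. IC50 averaged from three replicates.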

[1] = Cytotoxicity against human HHL-5 cells assessed as reduction in cell viability incubated for 24 hrs by MTT assay; assay type: cell-based; details: HHL-5, 24 h; summary of the method: as §1
RAW264.7 [2] = assay: Cytotoxicity against mouse RAW264.7 cells assessed as reduction in cell viability at 5 uM incubated for 24 hrs by MTT assay; assay type: cell-based; details: raw264.7, 24 h
RAW264.7 [3] = assay: Antiinflammatory activity against mouse RAW264.7 cells assessed as LPS-induced IL-6 at 5 uM pretreated for 2 hrs followed by LPS stimulation and measured after 22 hrs by ELISA relative to control (reference value: 0 %); assay type: functional; details: time 24 hrs
RAW264.7 [4] = assay: Antiinflammatory activity against mouse RAW264.7 cells assessed as LPS-induced TNF-alpha at 5 uM pretreated for 2 hrs followed by LPS stimulation and measured after 22 hrs by ELISA (reference value: 0 %); assay type: functional; details: time 24 hrs
HepG2 = assay: Cytotoxicity against human HepG2 cells assessed as reduction in cell viability incubated for 24 hrs by MTT assay; assay type: functional, cell-based; details: HepG2, 24 h; summary of the method: as §1
L02 = assay: Cytotoxicity against human L02 cells assessed as reduction in cell viability incubated for 24 hrs by MTT assay; assay type: cell-based; details: L02, 24 h; summary of the method: as §1

| Structure (SMILES) | IC50 (SMMC-7721) [µM] | IC50 [1] [µM] | Activity (RAW264.7 [2]) | inhibition at 5 µM (RAW264.7 [3]) [%] | inhibition at 5 µM (RAW264.7 [4]) [%] | IC50 (HepG2) [µM] | IC50 (L02) [µM] |
| --- | --- | --- | --- | --- | --- | --- | --- |
| Cl.NC1=NC(c2ccc(F)cc2)C2=C(N1)/C(=C/c1ccc(F)cc1)CN(S(=O)(=O)c1ccc(Cl)cc1)C2 (stereo unspecified) | 12 | 27.1 | Non-Toxic | 54.8 | 48.4 | 7.6 | 16.7 |
| Cl.NC1=NC(c2cccc(F)c2)C2=C(N1)/C(=C/c1cccc(F)c1)CN(S(=O)(=O)c1ccc(Br)cc1)C2 (stereo unspecified) | 6.3 | 13 | Non-Toxic | 71 | 69.3 | 10.6 | 10.1 |
| Cl.NC1=NC(c2ccc(F)cc2)C2=C(N1)/C(=C/c1ccc(F)cc1)CN(S(=O)(=O)c1ccc(F)cc1)C2 (stereo unspecified) | 17.1 | 11.1 | Non-Toxic | 71.4 | 72.3 | 4.1 | 13.3 |
| Cc1ccc(S(=O)(=O)N2CC3=C(NC(N)=NC3c3cccc(F)c3)/C(=C/c3cccc(F)c3)C2)cc1.Cl (stereo unspecified) | 11.7 | 23.2 | Non-Toxic | 46.7 | 40.5 | 11.7 | 11.2 |
| Cl.N#Cc1ccc(S(=O)(=O)N2CC3=C(NC(N)=NC3c3ccccc3F)/C(=C/c3ccccc3F)C2)cc1 (stereo unspecified) | 19 | 29 | Non-Toxic | 71.2 | 62.9 | 11.7 | 12 |
| Cl.N#Cc1ccc(S(=O)(=O)N2CC3=C(NC(N)=NC3c3ccc(F)cc3)/C(=C/c3ccc(F)cc3)C2)cc1 (stereo unspecified) | 42.7 | 26.7 | Non-Toxic | 51.1 | 45.9 | 11.7 | 18.6 |
| Cl.NC1=NC(c2ccc(F)cc2)C2=C(N1)/C(=C/c1ccc(F)cc1)CN(S(=O)(=O)c1ccc([N+](=O)[O-])cc1)C2 (stereo unspecified) | 19.1 | 10.3 | Non-Toxic | 66.8 | 65.9 | 9.4 | 12.5 |
| Cl.NC1=NC(c2ccccc2F)C2=C(N1)/C(=C/c1ccccc1F)CN(S(=O)(=O)c1ccccc1)C2 (stereo unspecified) | 8.5 | 9.9 | Non-Toxic | 40.5 | 46.9 | 9.9 | 11.2 |
| Cl.NC1=NC(c2ccc(F)cc2)C2=C(N1)/C(=C/c1ccc(F)cc1)CN(S(=O)(=O)c1ccccc1)C2 (stereo unspecified) | 8 | 11.5 | Non-Toxic | 39.8 | 33.5 | 9.5 | 9.9 |
| Cl.NC1=NC(c2cccc(F)c2)C2=C(N1)/C(=C/c1cccc(F)c1)CN(S(=O)(=O)c1ccc(Cl)cc1)C2 (stereo unspecified) | 5.5 | 12 | Non-Toxic | 75.9 | 57.7 | 15 | 15.1 |
| Cl.NC1=NC(c2cccc(F)c2)C2=C(N1)/C(=C/c1cccc(F)c1)CN(S(=O)(=O)c1ccc([N+](=O)[O-])cc1)C2 (stereo unspecified) | 12.3 | 30.5 | Non-Toxic | 78.5 | 58.8 | 30.6 | 42.4 |
| Cl.NC1=NC(c2ccccc2F)C2=C(N1)/C(=C/c1ccccc1F)CN(S(=O)(=O)c1ccc(F)cc1)C2 (stereo unspecified) | 10 | 12 | Non-Toxic | 79.5 | 78.6 | 12.1 | 16.5 |
| Cl.NC1=NC(c2ccccc2F)C2=C(N1)/C(=C/c1ccccc1F)CN(S(=O)(=O)c1ccc([N+](=O)[O-])cc1)C2 (stereo unspecified) | 5.7 | 10.7 | Non-Toxic | 79.6 | 72.7 | 11.9 | 12.4 |
| Cc1ccc(S(=O)(=O)N2CC3=C(NC(N)=NC3c3ccc(F)cc3)/C(=C/c3ccc(F)cc3)C2)cc1.Cl (stereo unspecified) | 4.3 | 32.7 | Non-Toxic | 60.1 | 61.8 | 4.5 | 17.7 |
| CC(=O)Nc1ccc(S(=O)(=O)N2CC3=C(NC(N)=NC3c3ccccc3F)/C(=C/c3ccccc3F)C2)cc1.Cl (stereo unspecified) | 8.6 | 22.1 | Non-Toxic | 61.6 | 67.6 | 11.8 | 11.2 |
| CC(=O)Nc1ccc(S(=O)(=O)N2CC3=C(NC(N)=NC3c3ccc(F)cc3)/C(=C/c3ccc(F)cc3)C2)cc1.Cl (stereo unspecified) | 6.2 | 32.2 | Non-Toxic | 54.2 | 40.1 | 7.4 | 20.3 |
| Cl.NC1=NC(c2ccccc2F)C2=C(N1)/C(=C/c1ccccc1F)CN(S(=O)(=O)c1ccc(Br)cc1)C2 (stereo unspecified) | 9.7 | 12.5 | Non-Toxic | 79.6 | 74.4 | 10.4 | 19.5 |
| Cl.NC1=NC(c2ccc(F)cc2)C2=C(N1)/C(=C/c1ccc(F)cc1)CN(S(=O)(=O)c1ccc(Br)cc1)C2 (stereo unspecified) | 12.2 | 18.3 | Non-Toxic | 64.3 | 58.1 | 5.6 | 18.3 |
| Cl.N#Cc1ccc(S(=O)(=O)N2CC3=C(NC(N)=NC3c3cccc(F)c3)/C(=C/c3cccc(F)c3)C2)cc1 (stereo unspecified) | 4.2 | 18.9 | Non-Toxic | 73 | 74.5 | 3.5 | 17.2 |
| Cl.NC1=NC(c2ccccc2F)C2=C(N1)/C(=C/c1ccccc1F)CN(S(=O)(=O)c1ccc(Cl)cc1)C2 (stereo unspecified) | 4.9 | 9.1 | Non-Toxic | 81.5 | 83 | 12.2 | 11.5 |
| Cl.NC1=NC(c2cccc(F)c2)C2=C(N1)/C(=C/c1cccc(F)c1)CN(S(=O)(=O)c1ccc(F)cc1)C2 (stereo unspecified) | 4.8 | 12.9 | Non-Toxic | 74.9 | 71.6 | 12.4 | 18.8 |
| Cc1ccc(S(=O)(=O)N2CC3=C(NC(N)=NC3c3ccccc3F)/C(=C/c3ccccc3F)C2)cc1.Cl (stereo unspecified) | 7.3 | 9.6 | Non-Toxic | 56.8 | 44 | 13.1 | 11.5 |
| CC(=O)Nc1ccc(S(=O)(=O)N2CC3=C(NC(N)=NC3c3cccc(F)c3)/C(=C/c3cccc(F)c3)C2)cc1.Cl (stereo unspecified) | 6.5 | 10.7 | Non-Toxic | 57.5 | 69.9 | 22.9 | 15 |
